# Screening data as filed in PubChem.
# Cneo AK release: causes C. neoformans cell lysis | 360,000 tested, 0.2% active | AID 651654 | lysis activity, % at 15 µM | adenylate kinase release luminescence, 4 h; normalised: neutral wells 0, clomiphene wells 100;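 active means mean lysis activity across replicates of at least 80%, whatever share of replicates individually reach that level; inactive means mean lysis activity below 80%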
#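 Material – log-phase Cryptococcus neoformans yeast cells · Input – 5 × 10^6 yeast cells/mL · Medium – fresh YPD growth medium · Doses – single compound concentration per well · Timing – static 4 h at 37 °C with compound, 1 h detection · Detection – adenylate kinase release luminescence · Read-out – signal increase indicating cell lysis · Control set – Clomiphene as positive lysis control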
# PglD DTNB: inhibitors of Campylobacter jejuni PglD acetyltransferase; purified PglD enzyme, DTNB colorimetric CoA detection; inhibition, % at 12.5 µM; 360,000 tested, 0.098% active; AID 602405; in the data active means inhibition above about 16%, passing the limit was not always enough
# CAL PDZ FP-1: blocks peptide binding to the human CAL PDZ domain. Q9HD26. purified CAL PDZ, TMR-peptide fluorescence polarization, 1 h. inhibition, % at 24.9 µM. 300,000 tested, 0.92% active. AID 602252;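 active means mean inhibition of at least 30% with at least half of replicates also reaching 30%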;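 further: 0% = DMSO neutral control and 100% = excess unlabeled competitor peptide PRC23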
# CAL PDZ FP-2: human CAL PDZ-peptide interaction inhibition | Q9HD26 | purified CAL PDZ, TMR-peptide fluorescence polarization, 1 h | inhibition, % at 20 µM | 330,000 tested, 0.02% active | AID 504414;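 active means highest replicate inhibition of at least 40%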;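 further: plate controls were DMSO neutral control wells for no effect and unlabeled competitor peptide control wells for full effect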
#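 Control set: unlabelled peptide and DMSO controls / Material: purified CerCALP PDZ construct / Timing: 1 h incubation at room temperature before polarization reading / Doses: 20 µM, one dose / Detection: fluorescence polarization (mP)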
# miR-122 sensor: miR-122 inhibition in Huh7 cells; Huh7 miR-122 Renilla luciferase sensor, 48 h; neutral wells = 0, positive control = 100; activation (reporter increase), % at 12.5 µM; 340,000 tested, 0.3% active;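 active means mean replicate activation score at least 90 and every replicate individually at or above 90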;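 further: higher luciferase means less miR-122 activity so hits act as miR-122 inhibitors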
# Active calls of the source: *; nt = no result shown; + = active, no number; [ ] = dose if it differs, or a comment. The list is not random: actives were taken first. Their share in the collection is about 1.1%.
SMILES,Cneo AK release,PglD DTNB,CAL PDZ FP-1,CAL PDZ FP-2,miR-122 sensor
Cc1nn(CC(=O)NCCCN2CCCCC2)c(=O)c2cccn12,-3,1,2,-3,-10
CCC(C)(C)C1CCc2[nH]nc(C(=O)NCc3ccc(OC)cc3)c2C1 (stereo unspecified),5,2,-4,0,-3
COc1ccc(NC(=O)n2ncc3c(C)cccc32)cc1,-13,-6,62*,nt,nt
CCOCc1nnc(NS(C)(=O)=O)s1,0,-8,nt,1,268*
COc1ccc2ccccc2c1/C=N/O,-13,-4,36*,-1,-6
O=C(COc1ccc(F)cc1Cl)Nc1cccc(S(=O)(=O)N2CCCCCC2)c1,4,-4,-1,-2,nt
CC(C)NC(=O)Nc1ccc2c(c1)C(=O)N([C@H](C)CO)C[C@@H](C)[C@H](CN(C)S(=O)(=O)c1ccc(Cl)cc1)OCCCC[C@@H](C)O2,0,2,nt,nt,-6[16.7 µM]
Cc1nn2c(NCCCN(C)C)c3c(nc2c1-c1ccccc1)CCC3,nt,nt,1,nt,6
O=C(NCCCN1CCCC1=O)c1cc2nc(-c3ccco3)cc(C(F)(F)F)n2n1,-1,0,58*,0,-1
Cc1cc(C)n(-c2ccc(C(=O)N3CCc4ccccc43)cc2)n1,-9,0,0,1,-4
CC1CCN(C(=O)COC(=O)c2ccc(N3CCCC3=O)cc2)CC1,-3,0,46*,-1,nt
CCN1C(=O)c2cccc3c(S(=O)(=O)Nc4ccccn4)ccc1c23,-4,4,-2,-2,27
CC(C)CCC(CC(C)O)C(=O)NNC(=S)Nc1ccccc1 (stereo unspecified),2,-3,0,0,152*
COn1c(SCc2ccc(C)cc2C)nc2ccccc2c1=O,-4,1,48*,nt,3
O=C1COc2ccccc2CN1,0,2,+,-1,-2
COc1ccc(OC)c(S(=O)(=O)Nc2cc3c4c(c2)CCN4C(=O)CC3)c1,2,-1,-2,-1,143*
COc1ccc([N+](=O)[O-])cc1N(CC(=O)N1CCCC1)S(C)(=O)=O,nt,nt,5,0,nt
Cc1cccc(CN2[C@H](CO)C=CS2(=O)=O)c1,41,-6,nt,nt,-3
CCCCCCc1nc(-c2ccc(OC)nc2)c(C)c2c1[Si](C(C)C)(C(C)C)OC2,7,nt,nt,nt,nt
CC(C)NC(=O)Nc1ccc2c(c1)C(=O)N([C@@H](C)CO)C[C@H](C)[C@@H](CN(C)Cc1ccc3c(c1)OCO3)OCCCC[C@@H](C)O2,102*,1,nt,nt,4[16.7 µM]
Cc1ccccc1NNC(=O)C(=O)NNc1ccccc1C,nt,nt,33*,-1,nt
COc1ccc(NC(=S)NCc2cccs2)cc1,nt,nt,-1,1,nt
CN(C)C(=O)c1c(NC(=O)c2ccco2)sc2c1CCCCC2,2,-3,3,nt,-2
O=C(C[C@H]1CC[C@H]2[C@@H](COC[C@H](O)CN2Cc2cc(F)cc(F)c2)O1)Nc1nccs1,96*,4,nt,nt,32[16.7 µM]
O=C(O)Cc1sc(-c2ccccc2)nc1-c1ccc(Cl)cc1,-1,0,nt,nt,1
SMILES,Cneo AK release,PglD DTNB,CAL PDZ FP-1,CAL PDZ FP-2,miR-122 sensor
Cc1ccccc1Nc1ccc2nonc2c1[N+](=O)[O-],1,-5,-13,nt,nt
CCCOc1ccc(C(=O)CCC(=O)OCC(=O)N(C)c2c(N)n(Cc3ccccc3)c(=O)[nH]c2=O)cc1,0,-1,38*,1,-1
CC(=O)c1ccc(NC(=O)Cn2cnc(S(=O)(=O)N3CCCC3)c2)cc1,-1,0,44*,-1,-5
C[C@@H]1CN([C@H](C)CO)C(=O)c2cc(NS(=O)(=O)c3ccccc3)ccc2O[C@H]1CN(C)S(=O)(=O)c1ccc(F)cc1,nt,nt,nt,nt,-2[16.7 µM]
Cc1nn(CC(=O)NCCc2ccccc2)c(=O)c2cccn12,2,3,46*,-3,-4
COCCN1C(=O)N(c2cccc(OC)c2)C(=O)C1CC(=O)Nc1ccc(OC)cc1 (stereo unspecified),-2,-2,-4,0,3
COCC(=O)N(C)C[C@@H]1[C@@H](c2ccccc2)[C@H](CO)N1C(=O)Cc1cccnc1,2,-1,nt,nt,17[16.7 µM]
COc1ccc(C(=O)N[C@H](C(=O)Nc2nc3ccccc3[nH]2)C(C)C)cc1,-14,-2,-1,2,117*
O=C(NC12CC3CC(CC(C3)C1)C2)N1CCN(c2nc(-c3ccccc3)cs2)CC1,nt,nt,-3,-1,-8
COc1ccc(NC(=O)N(C)C[C@H]2OCCCC[C@H](C)Oc3ccc(NC(=O)c4ccccc4)cc3C(=O)N([C@H](C)CO)C[C@@H]2C)cc1,-12,0,nt,nt,5[16.7 µM]
CC(C)c1nc(CNC(=O)CC2C(=O)NCCN2Cc2ccc(F)cc2Cl)cs1 (stereo unspecified),0,3,nt,-2,-8
C[C@H](CO)N1C[C@H](C)[C@H](CN(C)S(=O)(=O)CC(F)(F)F)OCc2ccccc2-c2c(n(C)c3ccccc23)C1=O,-1,0,nt,nt,nt
COCc1cc(Sc2ccc(Cl)cc2)nc(-c2ccccc2)n1,-3,-8,nt,-1,2
COc1ccc2cc(N3CCCC3=O)ccc2c1,0,-9,85*,-1,-7
CNC[C@@H]1OCCCC[C@H](C)Oc2ccc(NC(=O)Nc3ccc(F)cc3)cc2C(=O)N([C@@H](C)CO)C[C@@H]1C,6,2,nt,nt,6[16.7 µM]
COc1ccc(NC(=O)CCC(=O)c2cccs2)cc1S(=O)(=O)Nc1ccc(Cl)cc1,nt,nt,-1,-2,322*
Cc1ccccc1-c1nnc(SCC(=O)N(CC(C)C)c2c(N)n(CC(C)C)c(=O)[nH]c2=O)n1C,nt,nt,-3,-2,nt
O=C(CC(=O)c1ccccc1)CC(O)(C=Cc1ccccc1)c1ccccc1 (stereo unspecified),3,2,52*,0,-4
CCn1cc(CN2CCCC(C(=O)Nc3cccc(-c4cc5ccccc5[nH]4)c3)C2)cn1 (stereo unspecified),-4,-3,51*,2,-9
O=C(C1CCOCC1)N1CC[C@@H]2[C@@H](CO)Nc3ccc(Br)cc3[C@@H]21,91*,7,nt,nt,40[16.7 µM]
CC1CCN(C(=O)COc2ncnc3ccccc23)CC1,nt,nt,49*,-1,nt
Cc1ccc(NC(=O)/C(C#N)=C/c2cn(CC(=O)NCc3ccco3)c3ccccc23)cc1C,-2,-1,-8,nt,nt
O=C(c1ccncc1)N1C[C@@H]2[C@H](c3ccccc31)[C@@H](CO)N2Cc1ccc(F)cc1,-4,2,nt,nt,17[16.7 µM]
CC(NC(=O)C(=O)N/N=C\c1ccc([N+](=O)[O-])cc1)c1ccccc1 (stereo unspecified),nt,nt,40*,0,nt
